This note sets out measurements from ChEMBL document CHEMBL1143989, “New anti-viral drugs for the treatment of the common cold” (Bioorg Med Chem, 2008).

Data set [1] in a line: Inhibition of HRV 3C protease. Set-up: species or system Human rhinovirus sp.
The target of data set [2] is T1, Human rhinovirus A protease (Human rhinovirus sp.) (UniProt Q4U254).
T1 sequence (whole entry): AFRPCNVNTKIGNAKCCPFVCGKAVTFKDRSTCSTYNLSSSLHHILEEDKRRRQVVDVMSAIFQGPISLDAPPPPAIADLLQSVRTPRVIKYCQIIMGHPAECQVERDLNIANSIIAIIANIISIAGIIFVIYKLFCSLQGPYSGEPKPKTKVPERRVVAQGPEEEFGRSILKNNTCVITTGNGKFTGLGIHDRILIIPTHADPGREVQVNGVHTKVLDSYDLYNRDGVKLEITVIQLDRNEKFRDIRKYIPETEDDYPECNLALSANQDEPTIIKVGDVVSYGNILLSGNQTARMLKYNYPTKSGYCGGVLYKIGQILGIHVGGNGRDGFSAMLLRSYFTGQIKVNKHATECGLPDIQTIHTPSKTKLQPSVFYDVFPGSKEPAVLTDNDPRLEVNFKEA
The data set is described as follows: Inhibition of HRV14 3C protease at 1 mM. Conditions: rhinovirus B14.

Data set [3] concerns the target T1, Human rhinovirus A protease (Human rhinovirus sp.). The data set is described as follows: Inhibition of HRV14 3C protease in presence of dithiothreitol. Conditions: rhinovirus B14.
Data set [4] relates to Influenza A virus. The data set is described as follows: Antiviral activity against WSN influenza A virus. Type of data set: functional, organism-based. The procedure, abridged: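 Cell-based antiviral test in the VERO/MDCK cell set, run on 24-well plates by analogy with the HeLa/rhinovirus method. Activity was scored after 48 h of incubation at 37 °C under 5% CO2.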
Data set [5] deals with T1, Human rhinovirus A protease (Human rhinovirus sp.). The experiment in a line: Inhibition of HRV14 3C protease at 0.1 uM. Conditions: rhinovirus B14.
Data set [6] concerns rhinovirus B14. The experiment in a line: Antiviral activity against HRV14. It is filed as functional, organism-based. Conditions: Rhinovirus B; read-out: ID50 (the source's name). An outline of the steps:
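HeLa (Ohio) monolayers at 33 °C, 3% CO2, in DMEM with 1% non-essential amino acids and 10% FCS. Infected with HRV-14 at MOI 0.1, then decreasing compound amounts added. After 24 h, freeze-thaw; supernatant titrated under 2% nutrient agar and plaques counted after neutral red staining. ID50 derived from plaque counts.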

Data set [7] has as its system Human alphaherpesvirus 2. The data set is described as follows: Antiviral activity against HSV2. It is filed as functional, organism-based.
The target of data set [8] is T1, Human rhinovirus A protease (Human rhinovirus sp.). The experiment in a line: Inhibition of HRV14 3C protease at 10 uM. Conditions: rhinovirus B14. The procedure, abridged: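 Recombinant HRV14 3C protease at 0.7 uM with EALFQ-pNA chromogenic substrate, compound at 10 µM final, 1% DMSO final. Buffer: 25 mM Hepes pH 7.5, 150 mM NaCl, 0.12 mM DTT, 1 mM EDTA. Started by adding enzyme; A405 read at 0 and 60 min at 30 °C. Percent inhibition vs uninhibited control; duplicates, mean ± SD.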

Data set [9] is described as follows: Cytotoxicity against human HeLa cells after 5 days. Conditions: read-out: Maximal non-toxic dose 50. It is filed as cell-based. The procedure, abridged: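 HeLa (Ohio strain) cells plated at about 10^4 cells per ml in 24-well plates, kept at 33 °C in 3% CO2 in DMEM with 1% non-essential amino acids and 10% FCS. Exposed to decreasing compound concentrations for 5 days; viability read by neutral red uptake. MNTD50 (dose inhibiting less than 50% replication vs control) obtained by regression; triplicate.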

In data set [10] the target is T1, Human rhinovirus A protease (Human rhinovirus sp.). The data set is described as follows: Inhibition of HRV14 3C protease at 1 uM. Conditions: rhinovirus B14.
Data set [11] has the same target. The experiment in a line: Inhibition of HRV14 3C protease at 0.16 to 100 uM. Conditions: rhinovirus B14. The procedure, abridged: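 Colorimetric HRV14 3C protease assay: 0.7 uM enzyme, EALFQ-pNA substrate, Hepes pH 7.5 buffer with 0.12 mM DTT and 1 mM EDTA. Compound tested across 0.16 to 100 µM; p-nitroaniline release read at 405 nm after 60 min at 30 °C.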

Values after ≈ are worked out from the molar mass of the structure shown. Active and inactive are the calls of the source. No cut-off for these calls is given here.

The inhibition is the percentage by which the read-out fell short of the control. A low value points to a response near the control.

Molecule `NC(=O)CCN(NC(=O)[C@H](Cc1ccccc1)NC(=O)OCc1ccccc1)C(=O)CBr` yielded an IC50 in data set [1] of 48 nM.

`CC(=O)N[C@@H](CC(C)C)C(=O)N[C@@H](CC(C)C)C(=O)N[C@H](C=O)CCCNC(=N)N` came in with an inhibition in data set [2] of 57%.

Turning to `NC(=O)c1cccc(C(=O)CBr)c1`, the outcome in data set [3] was inactive. The outcome in data set [4] and in data set [7] was Active. In addition, the inhibition in data set [5] was determined as 4%; in data set [8], 85%; in [10], 23%. Moreover, the IC50 in data set [6] stood at 25 µg/mL (≈ 103 µM). Further, the MNTC at 120 h in data set [9] was more than 100 µg/mL.

`NC(=O)c1cc(Cc2ccccc2)cc(C(=O)C(Br)Br)c1`: in data set [3], the outcome was inactive. For the same molecule, the inhibition in data set [5] was 14%; in data set [8], 75%; in data set [10], 27%.

`NC(=O)c1cccc(C(=O)CCl)c1` returned an inhibition in data set [8] of more than 50%. Further, the MNTC at 120 h in [9] came to 3.12 µg/mL.

Consider `NC(=O)c1cc(Cc2ccc3ccccc3c2)cc(C(=O)CBr)c1`, for which the outcome in data set [3] was inactive. Further, the inhibition in data set [5] turned out to be 12%; in data set [8] it was 83%; in data set [10] it was 39%.

On to `NC(=O)c1cc(C(=O)CBr)cc(C(=O)Nc2ccccc2)c1`, for which the result in [3] was inactive. The values for the inhibition in data set [5], in data set [8] and in data set [10] were 8%, 86% and 27%, respectively.

In data set [8], `NC(=O)c1cccc(C(=O)C(Cl)Cl)c1` returned an inhibition of more than 50%.

As to `NC(=O)c1cc(Cc2ccccc2)cc(C(=O)CBr)c1`, the outcome in data set [3] was inactive. Further, the values for the inhibition in data set [5], in data set [8] and in data set [10] were 0%, 68% and 30%, respectively.

For the molecule `NC(=O)c1cc(Cc2ccccc2)cc(C(=O)CCl)c1`, in [3], the outcome was inactive. The inhibition in [5] is 14%; in [8], 91%; in [10], 79%. Moreover, the IC50 in data set [6] was more than 0.75 µg/mL. Also, the MNTC at 120 h in data set [9] was determined as 0.75 µg/mL.

Turning to `CCOC(=O)/C=C/[C@H](CCC(N)=O)CC(=O)[C@H](Cc1ccccc1)NC(=O)[C@H](CC(C)C)NC(=O)OCc1ccccc1`, the IC50 in data set [1] turned out to be 540 nM.

On to `NC(=O)c1cc(C(=O)CBr)cc(C(=O)Nc2ccc3ccccc3c2)c1`, for which the outcome in [3] was inactive. Also, the inhibition in [5] was 5%; in data set [8], 80%; in data set [10] it was 19%.

In data set [1], `CCOC(=O)CCn1c(=O)c2ccccc2n(CC(=O)c2ccccc2)c1=O` registered an IC50 of 55400 nM.

As for `O=C(CBr)c1ccc2c(c1)C(=O)NC2`, in data set [3], the result was inactive. The figures for the inhibition in data set [5], in [8] and in data set [10] were 0%, 70% and 25%, respectively.

`CCOC(=O)/C=C/[C@H](C[C@@H]1CCNC1=O)NC(=O)[C@@H](CC(=O)[C@@H](NC(=O)c1cc(C)on1)C(C)C)Cc1ccc(F)cc1`: in data set [3], the result was inactive.

Turning to `NC(=O)c1cccc(C(=O)C(Br)Br)c1`, in [8], the inhibition is more than 50%.

Take `NC(=O)c1cccc(C(=O)C(F)(F)F)c1`: in data set [11], the outcome was inactive.

`NC(=O)c1cc(Cc2ccc3ccccc3c2)cc(C(=O)CCl)c1`: the result in data set [3] was inactive. In addition, the values for the inhibition in data set [5], in [8] and in data set [10] were 25%, 81% and 61%, respectively. Further, the IC50 in data set [6] was more than 0.75 µg/mL. The MNTC at 120 h in data set [9] amounted to 0.75 µg/mL.

For the molecule `NC(=O)c1cc(Cc2ccc3ccccc3c2)cc(C(=O)C(Br)Br)c1`, the inhibition in [8] is more than 70%.
